{
  "source": "paper PMC6839502",
  "about": "(Journal of Alzheimer's Disease, 2019)",
  "key": {"pigmented C57BL/6J mice": {"system": "pigmented C57BL/6J mice", "details": "long-term toxicology studies / 3 weeks of treatment in pigmented C57BL/6J mice; cited from earlier work"}, "CSF Aβ fragments": {"system": "CSF Aβ fragments", "assay": "CSF Aβ fragments, sAβPPα and sAβPPβ after multiple doses", "format": "in vivo, human", "details": "healthy adults", "procedure,_shortened": "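Healthy adults (18–55 y), randomized double-blind placebo-controlled, oral QD for 14 days, fasted on Days 1, 7, and 14. Lumbar-puncture CSF was taken on Day –3 (B8271004) or Day 0 (B8271001) and on Day 15, 24 h post last dose. Total Aβ was measured by DELFIA (LLOQ 391.0 pg/mL). Ln change from baseline was analysed by ANCOVA with treatment as a fixed effect and ln baseline as covariate, then converted to percent change versus pooled placebo with 2-sided 80% CI.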"}, "Cathepsin D (Cat D)": {"system": "Cathepsin D (Cat D)", "details": "FP assay; cited from earlier work"}},
  "note": "Values joined by “and” are separate entries in the source; they are usually repeats but may differ in a detail not shown here. Equal entries are not always repeated. “Also recorded” adds a separate entry of the source.",
  "data": [
    {"smiles": "C[C@H]1C[C@H]2CSC(N)=N[C@@]2(c2nc(NC(=O)c3ccc(OC(F)F)cn3)cs2)CO1", "note": "[PF-06751979]", "values": [
      {"measurement": "Hair color (pigmentation) change", "setting": "pigmented C57BL/6J mice", "value": "not observed; also recorded: did not reveal pigmentation changes"},
      {"measurement": "CSF Aβ1–38 percent change from baseline to Day 15 (2-sided 80% CI)", "setting": "CSF Aβ fragments; 50 mg QD 14 days, B8271001", "value": "–58.4 (–61.34, –55.28) %"},
      {"measurement": "CSF Aβ1–40 percent change from baseline to Day 15 (2-sided 80% CI)", "setting": "CSF Aβ fragments; 50 mg QD 14 days, B8271001", "value": "–70.2 (–74.20, –65.52) %"},
      {"measurement": "CSF Aβ1–40 placebo-adjusted percent change from baseline to Day 15 (2-sided 80% CI)", "setting": "CSF Aβ fragments; 50 mg QD 14 days, B8271001", "value": "–68.1 (–75.87, –57.86) %"},
      {"measurement": "CSF Aβ1–42 percent change from baseline to Day 15 (2-sided 80% CI)", "setting": "CSF Aβ fragments; 50 mg QD 14 days, B8271001", "value": "–71.9 (–74.97, –68.57) %"},
      {"measurement": "CSF Aβ total percent change from baseline to Day 15 (2-sided 80% CI)", "setting": "CSF Aβ fragments; 50 mg QD 14 days, B8271001", "value": "–64.0 (–66.62, –61.25) %"},
      {"measurement": "CSF Aβx-38 percent change from baseline to Day 15 (2-sided 80% CI)", "setting": "CSF Aβ fragments; 50 mg QD 14 days, B8271001", "value": "–60.2 (–63.42, –56.67) %"},
      {"measurement": "CSF Aβx-40 percent change from baseline to Day 15 (2-sided 80% CI)", "setting": "CSF Aβ fragments; 50 mg QD 14 days, B8271001", "value": "–60.4 (–63.71, –56.76) %"},
      {"measurement": "CSF Aβx-42 percent change from baseline to Day 15 (2-sided 80% CI)", "setting": "CSF Aβ fragments; 50 mg QD 14 days, B8271001", "value": "–64.3 (–67.21, –61.11) %"},
      {"measurement": "CSF sAβPPα percent change from baseline to Day 15 (2-sided 80% CI)", "setting": "CSF Aβ fragments; 50 mg QD 14 days, B8271001", "value": "48.4 (38.56, 58.98) %"},
      {"measurement": "CSF sAβPPβ percent change from baseline to Day 15 (2-sided 80% CI)", "setting": "CSF Aβ fragments; 50 mg QD 14 days, B8271001", "value": "–70.6 (–72.23, –68.93) %"},
      {"measurement": "CSF Aβ1–38 percent change from baseline to Day 15 (2-sided 80% CI)", "setting": "CSF Aβ fragments; 125 mg QD 14 days, B8271004", "value": "–80.3 (–81.51, –79.06) %"},
      {"measurement": "CSF Aβ1–40 percent change from baseline to Day 15 (2-sided 80% CI)", "setting": "CSF Aβ fragments; 125 mg QD 14 days, B8271004", "value": "–85.5 (–86.45, –84.38) %"},
      {"measurement": "CSF Aβ1–40 placebo-adjusted percent change from baseline to Day 15 (2-sided 80% CI)", "setting": "CSF Aβ fragments; 125 mg QD 14 days, B8271004", "value": "–83.8 (–85.65, –81.78) %"},
      {"measurement": "CSF Aβ1–42 percent change from baseline to Day 15 (2-sided 80% CI)", "setting": "CSF Aβ fragments; 125 mg QD 14 days, B8271004", "value": "–86.4 (–87.40, –85.28) %"},
      {"measurement": "CSF Aβ total percent change from baseline to Day 15 (2-sided 80% CI)", "setting": "CSF Aβ fragments; 125 mg QD 14 days, B8271004", "value": "–80.1 (–81.01, –79.18) %"},
      {"measurement": "CSF Aβx-38 percent change from baseline to Day 15 (2-sided 80% CI)", "setting": "CSF Aβ fragments; 125 mg QD 14 days, B8271004", "value": "–82.0 (–83.18, –80.74) %"},
      {"measurement": "CSF Aβx-40 percent change from baseline to Day 15 (2-sided 80% CI)", "setting": "CSF Aβ fragments; 125 mg QD 14 days, B8271004", "value": "–81.0 (–82.16, –79.76) %"},
      {"measurement": "CSF Aβx-42 percent change from baseline to Day 15 (2-sided 80% CI)", "setting": "CSF Aβ fragments; 125 mg QD 14 days, B8271004", "value": "–81.9 (–82.76, –80.91) %"},
      {"measurement": "CSF sAβPPα percent change from baseline to Day 15 (2-sided 80% CI)", "setting": "CSF Aβ fragments; 125 mg QD 14 days, B8271004", "value": "58.7 (48.89, 69.05) %"},
      {"measurement": "CSF sAβPPβ percent change from baseline to Day 15 (2-sided 80% CI)", "setting": "CSF Aβ fragments; 125 mg QD 14 days, B8271004", "value": "–81.3 (–82.21, –80.27) %"},
      {"measurement": "CSF Aβ1–38 percent change from baseline to Day 15 (2-sided 80% CI)", "setting": "CSF Aβ fragments; 275 mg QD 14 days, B8271004", "value": "–87.9 (–88.82, –86.98) %"},
      {"measurement": "CSF Aβ1–40 percent change from baseline to Day 15 (2-sided 80% CI)", "setting": "CSF Aβ fragments; 275 mg QD 14 days, B8271004", "value": "–92.9 (–93.54, –92.25) %"},
      {"measurement": "CSF Aβ1–40 placebo-adjusted percent change from baseline to Day 15 (2-sided 80% CI)", "setting": "CSF Aβ fragments; 275 mg QD 14 days, B8271004", "value": "–92.1 (–93.15, –90.98) %"},
      {"measurement": "CSF Aβ1–42 percent change from baseline to Day 15 (2-sided 80% CI)", "setting": "CSF Aβ fragments; 275 mg QD 14 days, B8271004", "value": "–93.6 (–94.22, –92.93) %"},
      {"measurement": "CSF Aβ total percent change from baseline to Day 15 (2-sided 80% CI)", "setting": "CSF Aβ fragments; 275 mg QD 14 days, B8271004", "value": "–86.5 (–87.26, –85.74) %"},
      {"measurement": "CSF Aβx-38 percent change from baseline to Day 15 (2-sided 80% CI)", "setting": "CSF Aβ fragments; 275 mg QD 14 days, B8271004", "value": "–90.1 (–90.91, –89.23) %"},
      {"measurement": "CSF Aβx-40 percent change from baseline to Day 15 (2-sided 80% CI)", "setting": "CSF Aβ fragments; 275 mg QD 14 days, B8271004", "value": "–87.6 (–88.55, –86.62) %"},
      {"measurement": "CSF Aβx-42 percent change from baseline to Day 15 (2-sided 80% CI)", "setting": "CSF Aβ fragments; 275 mg QD 14 days, B8271004", "value": "–86.6 (–87.43, –85.76) %"},
      {"measurement": "CSF sAβPPα percent change from baseline to Day 15 (2-sided 80% CI)", "setting": "CSF Aβ fragments; 275 mg QD 14 days, B8271004", "value": "81.7 (67.79, 96.85) %"},
      {"measurement": "CSF sAβPPβ percent change from baseline to Day 15 (2-sided 80% CI)", "setting": "CSF Aβ fragments; 275 mg QD 14 days, B8271004", "value": "–84.3 (–85.28, –83.26) %"},
      {"measurement": "Maximum observed (placebo-adjusted) reduction in CSF Aβ1–42", "setting": "CSF Aβ fragments; 275 mg QD, 24 h after Day 14 dose", "value": "~93% and 92.9%"},
      {"measurement": "Selectivity over Cathepsin D", "setting": "Cathepsin D (Cat D)", "value": "~2500", "unit": "fold"}
    ]}
  ]
}
